Results published in PubChem BioAssay.
Calls of active or inactive are those of the source.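 The calls were made as follows, unless noted: active = viability at or under a set limit in both replicates, limit being median viability minus 3 SD (cut at about 48% in these data, passing the limit was not always enough); inconclusive = at or under the limit in just one replicate; inactive = at or above the limit in both replicates.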

Tests used:
[1] = Her2 expression decrease, cell viability multiplex – SKBR3 breast tumor cells, AlphaScreen, ATP viability, primary screen (AID 461;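 active = Her2 level under about 52% in both replicate screens, with viability over 70% of control, limit read from the data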;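 as to Her2 level: lower value means less Her2 protein in the cells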;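 as to viability: percent of carrier control wells set as 100% viability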); details: SKBR3 Her2 protein level, 18-24 h, measured here: SKBR3 viability, ATP luminescence, at 10 µM
[2] = biological target: Receptor tyrosine-protein kinase erbB-2 (Homo sapiens) (UniProt P04626); experiment: as above; details: 18-24 h, at 10 µM, stronger effect = lower value
[3] = reduced viability of SK-BR-3 breast cancer cells – cell-based, 24 h, human, pilot screen (AID 572;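 active = viability at or below 10% of carrier control in both of two separate runs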;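 also: compound exposure lasted between 18 and 24 h rather than exactly 24 h; 100% = carrier-treated control wells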); details: SK-BR-3 viability, CellTiter-Glo luminescence, at 10 µM, stronger effect = lower value
[4] = HUVEC growth inhibition – cell-based, human, primary screen (AID 575;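 active = viability at or below 30% in both replicate assays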;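 also: 100% = median of untreated cell wells with 0.1% DMSO on each plate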); details: HUVEC proliferation, CellTiter-Glo luminescence, 72 h; at 10 µM; stronger effect = lower value
Outline: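 Assay system: primary human umbilical vein endothelial cells / Buffer or medium: endothelial basal medium with 2% FBS plus growth supplements / Compound dosing: one dose, 10 µM final, 0.1% DMSO / Timing: 72 h treatment at 37 °C / Signal: CTG luminescence / Benchmarks: 32 DMSO-only cell-control wells (high), 32 MePR drug-control wells (low) per plate / Plate: collagen-coated 384-well format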

[5] = H69AR cell proliferation blockers – human, duplicate replicates, primary screen (AID 580); details: H69AR lung tumor cells viability, ATP luminescence, 72 h; at 10 µM; stronger effect = lower value;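 also: 100% = mean luminescence of untreated wells and 0% = no signal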
[6] = MRP1 drug-resistance reversers in H69AR cells – cell-based, doxorubicin co-treatment, pilot screen (AID 601;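 active = viability loss from added drug above about 55%, and viability with drug at most 40%, in both replicates, limit read from the data, passing the limit was not always enough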); details: CellTiter-Glo, 72 h, at 10 µM; for differential viability (reversal): stronger effect = higher value
[7] = yeast transport mutant growth inhibition pilot in 384-well plates, post-Golgi transport modulator project (AID 636; in the data active = inhibition above about 31%); details: absorbance 615 nm, about 18 h, stronger effect = higher value
[8] = growth suppression of yeast trafficking mutant, preliminary HTS, modulators of trafficking downstream of Golgi apparatus project, 1536-format plate, OD 615 nm (AID 637; in the data active = inhibition above about 30%); details: yeast transport mutant growth, absorbance 615 nm, 18 h; stronger effect = higher value
[9] = H69AR cells + 2 uM doxorubicin, measured here: viability with 2 uM doxorubicin, stronger effect = lower value
[10] = H69AR cells, compound alone cytotoxicity

Sequence of Receptor tyrosine-protein kinase erbB-2 (Homo sapiens) (P04626 whole entry, looked up): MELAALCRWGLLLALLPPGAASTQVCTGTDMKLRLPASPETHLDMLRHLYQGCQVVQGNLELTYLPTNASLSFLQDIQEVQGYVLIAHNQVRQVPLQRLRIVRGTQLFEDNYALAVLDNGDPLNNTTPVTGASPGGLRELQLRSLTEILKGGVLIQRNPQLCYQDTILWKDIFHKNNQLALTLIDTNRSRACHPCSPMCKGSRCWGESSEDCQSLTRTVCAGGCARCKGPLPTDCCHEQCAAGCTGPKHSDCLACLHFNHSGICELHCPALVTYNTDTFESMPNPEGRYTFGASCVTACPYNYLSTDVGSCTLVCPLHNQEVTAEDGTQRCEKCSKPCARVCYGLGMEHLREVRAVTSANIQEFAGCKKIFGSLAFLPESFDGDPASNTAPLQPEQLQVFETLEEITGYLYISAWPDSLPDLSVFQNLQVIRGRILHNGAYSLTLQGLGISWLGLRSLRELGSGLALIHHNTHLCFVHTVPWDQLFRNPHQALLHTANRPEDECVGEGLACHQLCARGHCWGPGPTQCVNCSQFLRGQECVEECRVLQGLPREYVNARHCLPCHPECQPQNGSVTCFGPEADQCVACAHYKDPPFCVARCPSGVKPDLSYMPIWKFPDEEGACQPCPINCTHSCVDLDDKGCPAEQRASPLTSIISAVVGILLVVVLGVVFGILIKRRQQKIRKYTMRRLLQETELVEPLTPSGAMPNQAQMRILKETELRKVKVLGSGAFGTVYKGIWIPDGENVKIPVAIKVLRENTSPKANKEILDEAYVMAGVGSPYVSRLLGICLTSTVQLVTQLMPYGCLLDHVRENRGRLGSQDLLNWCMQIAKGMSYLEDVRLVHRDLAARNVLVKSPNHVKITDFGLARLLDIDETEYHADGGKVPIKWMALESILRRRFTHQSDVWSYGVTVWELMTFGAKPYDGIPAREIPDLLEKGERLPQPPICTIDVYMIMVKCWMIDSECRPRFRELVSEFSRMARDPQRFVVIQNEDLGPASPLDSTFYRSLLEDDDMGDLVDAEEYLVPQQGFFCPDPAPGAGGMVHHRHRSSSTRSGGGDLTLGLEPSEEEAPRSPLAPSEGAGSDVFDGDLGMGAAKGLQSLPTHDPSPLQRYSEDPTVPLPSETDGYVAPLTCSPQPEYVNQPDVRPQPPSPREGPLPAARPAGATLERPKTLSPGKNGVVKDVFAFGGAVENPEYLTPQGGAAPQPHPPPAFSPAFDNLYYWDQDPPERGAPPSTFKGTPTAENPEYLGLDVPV

| SMILES | viability [1] [%] | Her2 level [2] | viability [3] | viability [4] | viability [5] | differential viability (reversal) ([6]; H69AR cells + 2 uM doxorubicin) | viability [6, 9] [%] | viability [6, 10] [%] | inhibition [7] | inhibition [8] |
| --- | --- | --- | --- | --- | --- | --- | --- | --- | --- | --- |
| CCN(CC)CCn1c2ccccc2c2nc(C)sc21 | 113 | 96.5% (inactive) | 113% (inactive) | 104% (inactive) | 92.6% (inactive) | -7.46% (inactive) | 100 | 92.6 | -5.32% (inactive) | -2.54% (inactive) |
| Cc1c(C(=O)NCc2cccnc2)sc2ncn(CC(=O)N3CCCCC3C)c(=O)c12 (stereo not given) | 98 | 88.5% (inactive) | 98% (inactive) | 102% (inactive) | 97% (inactive) | 1.24% (inactive) | 95.8 | 97 | -0.79% (inactive) | 1.61% (inactive) |
| CCOC(=O)C1CCN(c2c(N(C)Cc3ccco3)c(=O)c2=O)CC1 | 78 | 105% (inactive) | 78% (inactive) | 93% (inactive) | 104% (inactive) | 15% (inactive) | 88.9 | 104 | 0.13% (inactive) | -5.5% (inactive) |
| Cc1nc2ccccc2c2c1C(=O)N(CCC1=CCCCC1)C2=O | 83.5 | 87% (inactive) | 83.5% (inactive) | 103% (inactive) | 88.4% (inactive) | -1.33% (inactive) | 89.7 | 88.4 | -3.42% (inactive) | -1.17% (inactive) |
| COc1ccc(C(=O)Nn2c(C3CCC3)nc3ccccc3c2=O)c(OC)c1 | 93.5 | 97% (inactive) | 93.5% (inactive) | 85.8% (inactive) | 111% (inactive) | 30% (inactive) | 80.7 | 111 | -1.56% (inactive) | 1.9% (inactive) |
| COc1ccc(CN2C(=O)c3cccnc3C2Nc2cc(Cl)ccc2OC)cc1 (stereo not given) | 84.5 | 110% (inactive) | 84.5% (inactive) | 85% (inactive) | 93.2% (inactive) | 0.7% (inactive) | 92.5 | 93.2 | 2.67% (inactive) | -1.8% (inactive) |
| CC(C(=O)Nc1ccccc1-c1ccccc1)N1CCN(C(=O)c2ccco2)CC1 (stereo not given) | 91.5 | 95% (inactive) | 91.5% (inactive) | 96.2% (inactive) | 74.1% (inactive) | 8.3% (inactive) | 65.8 | 74.1 | -6.18% (inactive) | 0.32% (inactive) |
| O=C(O)c1cc2c(s1)CCCC2 | 88.5 | 93% (inactive) | 88.5% (inactive) | 104% (inactive) | 89.9% (inactive) | -1.15% (inactive) | 91.1 | 89.9 | -1.03% (inactive) | -7.83% (inactive) |
| CCOc1ccc(-c2noc(-c3ccncc3)n2)cc1OCC | 99 | 108% (inactive) | 99% (inactive) | 119% (inactive) | 86.7% (inactive) | -3.94% (inactive) | 90.7 | 86.7 | -6.13% (inactive) | -1.61% (inactive) |
| Nc1nc(CSCc2ccccc2)nc(N2CCOCC2)n1 | 99.5 | 93.5% (inactive) | 99.5% (inactive) | 109% (inactive) | 95% (inactive) | 5.8% (inactive) | 89.2 | 95 | -5.27% (inactive) | -8.67% (inactive) |
| CC(C)N1C(=O)C2C(C(=O)NC3CCCCC3)C3C=CC2(O3)C1C(=O)NC1CCCC1 (stereo not given) | 94.5 | 87% (inactive) | 94.5% (inactive) | 107% (inactive) | 109% (inactive) | 15.9% (inactive) | 93.5 | 109 | -4.67% (inactive) | -1.11% (inactive) |
| COC(=O)Nc1ccc(NC(C)=O)cc1 | 96 | 116% (inactive) | 96% (inactive) | 103% (inactive) | 91% (inactive) | 8.88% (inactive) | 82.1 | 91 | 5.84% (inactive) | -8.36% (inactive) |
| O=C(COC(=O)CSc1nnc(-c2ccc(Cl)cc2)o1)NCc1ccc2c(c1)OCO2 | 98 | 84% (inactive) | 98% (inactive) | 90.8% (inactive) | 104% (inactive) | 3.27% (inactive) | 100 | 104 | -4.19% (inactive) | 0.79% (inactive) |
| COc1cccc(-c2nc(CSCC(=O)N3CCc4ccccc43)c(C)o2)c1 | 82.5 | 162% (inactive) | 82.5% (inactive) | 82.1% (inactive) | 87.1% (inactive) | -10.1% (inactive) | 97.1 | 87.1 | 2.63% (inactive) | -8.67% (inactive) |
| O=C1CCCN1CCCNc1ncnc2c1[nH]c1ccc(Cl)cc12 | 89 | 81% (inactive) | 89% (inactive) | 85.3% (inactive) | 80.9% (inactive) | 3.12% (inactive) | 77.8 | 80.9 | -7.6% (inactive) | -0.48% (inactive) |
| Cc1cc2ccccn2c1C(=O)c1ccncc1 | 114 | 98% (inactive) | 114% (inactive) | 106% (inactive) | 87.9% (inactive) | 9.15% (inactive) | 78.8 | 87.9 | -3.77% (inactive) | 2.22% (inactive) |

| SMILES | viability [1] [%] | Her2 level [2] | viability [3] | viability [4] | viability [5] | differential viability (reversal) ([6]; H69AR cells + 2 uM doxorubicin) | viability [6, 9] [%] | viability [6, 10] [%] | inhibition [7] | inhibition [8] |
| --- | --- | --- | --- | --- | --- | --- | --- | --- | --- | --- |
| CCOC(=O)CNC(=O)C(Cc1ccccc1)NS(=O)(=O)c1ccc2c(c1)CCC(=O)N2 (stereo not given) | 101 | 114% (inactive) | 101% (inactive) | 92.8% (inactive) | 90.7% (inactive) | -0.925% (inactive) | 91.7 | 90.7 | 1.84% (inactive) | -5.64% (inactive) |
| Cc1onc(-c2ccccc2)c1C(N)=O | 91 | 93.5% (inactive) | 91% (inactive) | 97.7% (inactive) | 100% (inactive) | 13.8% (inactive) | 86.7 | 100 | -1.32% (inactive) | -4.35% (inactive) |
| COc1cccc(CNC(=O)C2CCN(C(=O)N(C)C)CC2)c1 | 97.5 | 118% (inactive) | 97.5% (inactive) | 90% (inactive) | 92.2% (inactive) | 0.06% (inactive) | 92.2 | 92.2 | -0.64% (inactive) | 11.8% (inactive) |
| Cc1nc2cc(Cl)ccc2n1CCO | 101 | 95.5% (inactive) | 101% (inactive) | 102% (inactive) | 92% (inactive) | 7.68% (inactive) | 84.4 | 92 | -9.86% (inactive) | 0.32% (inactive) |
| Cc1ccc(-c2nn(C)c(=O)c3ccccc23)cc1S(=O)(=O)NCCN1CCOCC1 | 87 | 121% (inactive) | 87% (inactive) | 98.6% (inactive) | 93.3% (inactive) | 5.54% (inactive) | 87.8 | 93.3 | 6.8% (inactive) | -6.35% (inactive) |
| CC1=C(C(=O)Nc2ccccc2)C(c2ccco2)C(C#N)=C(SCC(=O)Nc2cccc(C)c2C)N1 (stereo not given) | 104 | 85.5% (inactive) | 104% (inactive) | 77.1% (inactive) | 47.5% (active) | -10.1% (inactive) | 57.6 | 47.5 | -4.93% (inactive) | -3.97% (inactive) |
| CN(CCc1ccccn1)C(=O)CCNC(=O)Cn1cnc2ccccc2c1=O | 99.5 | 97.5% (inactive) | 99.5% (inactive) | 88.9% (inactive) | 96.4% (inactive) | 13.9% (inactive) | 82.5 | 96.4 | -2.86% (inactive) | -1.9% (inactive) |
| Cc1nc(Nc2nc(=O)c3ccccc3n2C)nc2c(C)cccc12 | 122 | 98% (inactive) | 122% (inactive) | 89.5% (inactive) | 86.1% (inactive) | -12.9% (inactive) | 99 | 86.1 | -2.89% (inactive) | 2.54% (inactive) |
| Cc1cccc(N2CN=c3s/c(=C\c4ccncc4)c(=O)n3C2)c1 | 86.5 | 68% (inactive) | 86.5% (inactive) | 77.4% (inactive) | 80.8% (inactive) | -10.2% (inactive) | 91 | 80.8 | -1.32% (inactive) | -2.42% (inactive) |
| CC1(C)OC(=O)C(=CNc2ccccc2)C(=O)O1 | 98 | 94% (inactive) | 98% (inactive) | 98.7% (inactive) | 108% (inactive) | 10.9% (inactive) | 97.2 | 108 | 0.39% (inactive) | 0.18% (inactive) |
| CCOC(=O)c1ccc(Oc2cc(C)nc(SC)n2)cc1 | 88.5 | 99% (inactive) | 88.5% (inactive) | 36.8% (inactive) | 16.5% (active) | -52% (inactive) | 68.5 | 16.5 | -5.54% (inactive) | 2.3% (inactive) |
| Cc1nc2sc(C(c3cccc(F)c3)N3CCOCC3)c(O)n2n1 (stereo not given) | 117 | 93.5% (inactive) | 117% (inactive) | 90.8% (inactive) | 94.7% (inactive) | 7.72% (inactive) | 87 | 94.7 | -4.79% (inactive) | -3.65% (inactive) |
| CCCOC(=O)CSc1nc(N)c(C#N)c(CC)c1C#N | 99.5 | 116% (inactive) | 99.5% (inactive) | 105% (inactive) | 94.6% (inactive) | 0.73% (inactive) | 93.9 | 94.6 | 2% (inactive) | 0.16% (inactive) |
| CCc1nnc(NC(=O)NCN2C(=O)C3C4C=CC(C4)C3C2=O)s1 (stereo not given) | 123 | 85.5% (inactive) | 123% (inactive) | 84.4% (inactive) | 95.5% (inactive) | 1.7% (inactive) | 93.8 | 95.5 | -6.44% (inactive) | -5.24% (inactive) |
| Cc1cccc(-n2c(Cc3cc(=O)[nH]c(=O)[nH]3)nnc2SCC(=O)NCc2ccco2)c1 | 99.5 | 89.5% (inactive) | 99.5% (inactive) | 108% (inactive) | 111% (inactive) | 13.9% (inactive) | 97.1 | 111 | -7.07% (inactive) | 4.19% (inactive) |
| CCOC(=O)C1CCN(C(=O)c2ccc(Cl)c(Cl)c2)CC1 | 75.5 | 105% (inactive) | 75.5% (inactive) | 94.3% (inactive) | 102% (inactive) | 5.88% (inactive) | 96.3 | 102 | 3.65% (inactive) | -2.3% (inactive) |
